Measured values from article PMC3220788 (The Journal of steroid biochemistry and molecular biology, 2011).
pIC50: −log10 of the molar value. Like-named read-outs stand apart in the source and are kept apart here.

Legend:
COS7 cells = experiment: PI3K activation; format: cell-based; conditions: 10 µM, COS7 lacking ERα, ERβ and GPER
Outline: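 COS7 cells carry no endogenous ERα, ERβ or GPER. They are transfected with PH-mRFP1 alone (¼ the recommended amount, Lipofectamine2000), grown on coverslips and serum-starved 24 h in phenol red-free RPMI. Cells are stimulated with compounds at 10 µM, fixed in 2% PFA, and scored by confocal microscopy for nuclear translocation of the PIP3 reporter.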

ERα [1] = experiment: PI3K activation; format: cell-based; conditions: COS7 ERα-GFP
ERα/β = ERα/β (Homo sapiens, UniProt P03372); experiment: ERE-GFP reporter activation/inhibition assay in MCF-7 cells; format: cell-based; conditions: for inhibition of E2-induced ERE response: 1 nM E2
ERα [2] = format: binding
Outline: (§1)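 COS7 cells are transiently transfected (Lipofectamine2000) with ERα-GFP or ERβ-GFP and serum-starved 24 h. About 5×10⁴ cells are incubated 20 min with test compound, then an equal volume of 20 nM E2-Alexa633 in saponin permeabilization buffer is added. After 10 min at RT, cells are washed in PBS/2% BSA and read by high-throughput flow cytometry.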

ERβ [3] = format: binding
Outline: as §1

ERα [4] = conditions: cited from earlier work
ERβ [5] = conditions: high concentrations (≥10 µM); cited from earlier work
ERα or ERβ = conditions: ERα- or ERβ-expressing cells; cited from earlier work
GPER [6] = target: T1, GPER (Homo sapiens, UniProt Q99527); experiment: Intracellular calcium mobilization in SKBr3 cells; format: cell-based
Outline: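 SKBr3 cells are loaded with 3 µM indo1-AM and 0.05% pluronic acid in HBSS for 1 h at RT, washed, and assayed at 2×10⁶ cells/mL. Calcium is read ratiometrically (ex 340 nm, em 400/490 nm) at 37°C with stirring. […] Responses are normalized to agonist plus DMSO vehicle, and IC50 is taken from the dose-response curve.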

[7] = test system: endogenous purinergic receptors; experiment: Calcium mobilization by ATP in SKBr3 cells; format: cell-based; conditions: 10 µM G36, SKBr3
Outline: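 SKBr3 cells are loaded with 3 µM indo1-AM and 0.05% pluronic acid in HBSS for 1 h at RT, washed, and assayed at 2×10⁶ cells/mL. Calcium is read ratiometrically (ex 340/em 400/490 nm) at 37°C in a stirred spectrofluorometer. Cells are pretreated with 10 µM test compound, then given 1 µM ATP to engage endogenous purinergic receptors.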

GPER [8] = target: T1, GPER; experiment: PI3K activation; format: cell-based; conditions: COS7 GPER-GFP, 1 µM G36 preincubated 20 min
Outline: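 COS7 cells are cotransfected (Lipofectamine2000) with GPER-GFP and PH-mRFP1, the latter at ¼ the recommended amount. […] Cells are fixed in 2% PFA and imaged by confocal microscopy for PH-mRFP1 nuclear translocation as the PI3K read-out.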

GPER [9] = target: T1, GPER; experiment: ERK activation; format: cell-based
uterine epithelia = experiment: Mouse uterine estrogenicity assay; format: in vivo; conditions: s.c., 18 hr
[10] = entire range of concentrations tested

T1 sequence (Q99527 whole entry, species assumed): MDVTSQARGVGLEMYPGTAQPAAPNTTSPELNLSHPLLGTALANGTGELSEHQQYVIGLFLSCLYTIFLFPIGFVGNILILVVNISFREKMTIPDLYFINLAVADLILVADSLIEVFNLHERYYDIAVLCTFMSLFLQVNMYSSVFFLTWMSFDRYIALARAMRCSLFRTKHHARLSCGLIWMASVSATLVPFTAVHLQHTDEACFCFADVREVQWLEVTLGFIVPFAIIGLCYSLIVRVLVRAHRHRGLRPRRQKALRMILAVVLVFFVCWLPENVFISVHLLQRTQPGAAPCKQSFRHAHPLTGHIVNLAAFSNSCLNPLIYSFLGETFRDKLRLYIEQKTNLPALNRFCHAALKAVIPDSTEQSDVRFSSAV
ERα/β, sequence (P03372 whole entry): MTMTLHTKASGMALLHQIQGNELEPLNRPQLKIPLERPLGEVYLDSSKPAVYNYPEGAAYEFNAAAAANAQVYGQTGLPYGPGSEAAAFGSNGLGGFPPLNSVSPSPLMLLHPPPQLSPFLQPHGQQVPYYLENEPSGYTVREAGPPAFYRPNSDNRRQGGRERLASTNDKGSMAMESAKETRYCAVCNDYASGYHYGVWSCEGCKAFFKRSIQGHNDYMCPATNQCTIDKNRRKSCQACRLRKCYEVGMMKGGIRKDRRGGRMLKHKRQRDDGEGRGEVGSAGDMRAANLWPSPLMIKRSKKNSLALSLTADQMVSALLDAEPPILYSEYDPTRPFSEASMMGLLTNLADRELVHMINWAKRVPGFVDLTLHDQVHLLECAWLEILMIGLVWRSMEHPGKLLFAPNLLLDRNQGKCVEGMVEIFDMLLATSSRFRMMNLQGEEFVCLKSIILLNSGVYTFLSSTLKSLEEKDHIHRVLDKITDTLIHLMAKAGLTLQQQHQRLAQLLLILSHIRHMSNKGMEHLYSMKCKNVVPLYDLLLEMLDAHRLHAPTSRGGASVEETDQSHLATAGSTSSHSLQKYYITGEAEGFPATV

C[C@]12CC[C@@H]3c4ccc(O)cc4CC[C@H]3[C@@H]1CC[C@@H]2O [E2, 17β-estradiol, reference compound]
activation of PI3K (nuclear translocation of PH-RFP) (COS7 cells): no activation of PI3K
activation of PI3K (nuclear translocation of PH-RFP) (ERα [1]): activate PI3K

Brc1cc2c(cc1[C@@H]1Nc3ccccc3[C@@H]3C=CC[C@@H]31)OCO2 [G15]
inhibition of E2-induced ERE response (ERα/β; 1 µM compound): no significant effect
ERE reporter activity compared to maximal E2 response (ERα/β; 1 µM, Fig. 5): ~ 15%
inhibition of E2-induced ERE response (ERα/β; 10 µM compound): ~ 30%
inhibitory effects on estrogen-induced transcription (ERα/β; E2 at 10 nM (data not shown)): absent
ERE activation (ERα/β; concentrations 1–10 µM, Fig. 2): 15–20%
activation of the ERE reporter (of E2 response) (ERα/β; high doses (≥1 µM), 24 h, MCF-7 ERE-GFP): ≤ 20%
binding to ERα (competition of E2-Alexa633) (ERα [2]; highest concentration, 10 µM): weak but significant binding
binding to ERβ (competition of E2-Alexa633) (ERβ [3]; highest concentration, 10 µM): weak but significant binding
binding to ERα (ERα [4]; high concentrations (≥10 µM)): weak binding
binding to ERβ (ERβ [5]): weak binding
rapid signaling events via MAPK or PI3K pathways (ERα or ERβ): does not mediate rapid signaling events

CC(C)c1ccc2c(c1)C1C=CCC1C(c1cc3c(cc1Br)OCO3)N2 (stereo not drawn) [G36, 4-(6-Bromo-benzo[1,3]dioxol-5-yl)-8-isopropyl-3a,4,5,9b-tetrahydro-3H-cyclopenta[c]quinoline]
inhibition at 10 µM (ERα/β; MCF7, read-out: inhibition of E2-induced ERE response): < 5%
ERE response elicited (ERα/β; concentrations up to 1 µM): no significant ERE response
antagonism of E2-mediated ERE response (ERα/β; concentrations up to 10 µM): no ability to antagonize
binding to ERα (competition of E2-Alexa633) (ERα [2]; [10]): lacking detectable binding activity
binding to ERβ (competition of E2-Alexa633) (ERβ [3]; [10]): lacking detectable binding activity
effect on basal calcium level in cells (GPER [6]; 10 µM G36 alone, SKBr3): did not alter
pIC50 (GPER [6]; IC50, inhibition of E2-mediated calcium mobilization, SKBr3, E2 200 nM): 6.95
pIC50 (GPER [6]; IC50, inhibition of G-1-mediated calcium mobilization, SKBr3, G-1 200 nM): 6.78
inhibition of calcium mobilization by 1 µM ATP [7]: no inhibition
activation of PI3K (nuclear translocation of PH-RFP) (COS7 cells): no activation of PI3K
inhibition of E2-mediated PI3K activation (ERα [1]; 1 µM G36 preincubated 20 min): did not inhibit
inhibition of E2-induced PI3K activation (GPER [8]): effectively inhibited
effect on E2-induced ERK activation (GPER [9]; SKBr3, E2 10 nM, 1 µM antagonist pre-incubated 15 min): significant decrease
effect on EGF-induced ERK activation (GPER [9]; SKBr3, EGF 10 ng/mL, 1 µM antagonist): unchanged
effect on G-1-induced ERK activation (GPER [9]; SKBr3, G-1 10 nM, 1 µM antagonist pre-incubated 15 min): significant decrease
effect on proliferation compared to E2 treatment (uterine epithelia; G36 50 ug/kg with E2 10 ug/kg): significant decrease in proliferation
effect on proliferative response to G-1 (uterine epithelia; G36 50 ug/kg with G-1 10 ug/kg): completely abrogated
uterine epithelial proliferation (Ki-67 positivity), compound alone (uterine epithelia; ovariectomized C57Bl6 mice, E2 10 ug/kg, G-1 10 ug/kg, G36 50 ug/kg): no effect

CC(=O)c1ccc2c(c1)C1C=CCC1C(c1cc3c(cc1Br)OCO3)N2 (stereo not drawn) [G-1]
activation of PI3K (nuclear translocation of PH-RFP) (COS7 cells): no activation of PI3K
ER binding competition (ERα [4]; 10 µM): unable to detect significant competition
